In ChEMBL document CHEMBL1122613, “A water-soluble cholesteryl-containing trisgalactoside: synthesis, properties, and use in directing lipid-containing particles to the liver” (J Med Chem, 1984):

Legend:
[1] = 14C uptake in liver after perfusion on administration of 0 mol of [14C]- sucrose containing liposomes with compound; assay type: ADME; settings: rat
[2] = [125I]- uptake in liver after perfusion on administration of 0 nmol of compound/ug of [125I]- LDL protein; assay type: ADME, tissue-based; settings: rat
Outline: (§1)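 Human LDL (d 1.019–1.063) was labeled with 125I. 20 μg LDL-protein was mixed with 0, 5 or 13 μg compound in water for 10 min at room temperature, then given iv to pentobarbital-anesthetized male rats. At 10 min, blood was taken by aortic puncture and the liver perfused via the portal vein (Ca2+-free Hanks, 14 mL/min, 8 min), then excised. Samples were γ-counted; results are % injected dose.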

[3] = tested on: Rattus norvegicus; experiment: Amount of [125I]- remaining in blood 10 min after administration of 0.25 nmol of compound/ug of [125I]- LDL protein; assay type: ADME, organism-based; outline: as §1
[4] = [125I]- uptake in liver after perfusion on administration of 0.65 nmol of compound/ug of [125I]- LDL protein; assay type: ADME, tissue-based; settings: rat; outline: as §1
[5] = tested on: Rattus norvegicus; experiment: Amount of [125I]- remaining in blood 10 min after administration of 0.65 nmol of compound/ug of [125I]- LDL protein in rats preinjected with Gal-N-Ac 110 mg; assay type: ADME, organism-based; settings: in vivo
Outline: (§2)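 110 mg 2-acetamido-2-deoxygalacto- or -glucopyranose was injected iv 1 min before the 125I-LDL, which had been preincubated 10 min at room temperature with compound (13 μg per 20 μg LDL-protein). Rats were pentobarbital-anesthetized males. Blood was taken at 10 min, and the liver was perfused with Ca2+-free Hanks and excised. Samples were γ-counted; blood totals assume 4 mL serum/100 g body weight; values are % injected dose.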

[6] = tested on: Rattus norvegicus; experiment: Amount of [125I]- remaining in blood 10 min after administration of 0.65 nmol of compound/ug of [125I]- LDL protein; assay type: ADME, organism-based; outline: as §1
[7] = [125I]- uptake in liver after perfusion on administration of 0.65 nmol of compound/ug of [125I]- LDL protein in rats preinjected with Glc-N-Ac 110 mg; assay type: ADME, tissue-based; settings: rat, in vivo; outline: as §2
[8] = [125I]- uptake in liver after perfusion on administration of 0.65 nmol of compound/ug of [125I]- LDL protein in rats preinjected with Gal-N-Ac 110 mg; assay type: ADME, tissue-based; settings: rat, in vivo; outline: as §2
[9] = [125I]- uptake in liver after perfusion on administration of 0.05 nmol of compound/ug of [125I]- LDL protein; assay type: ADME, tissue-based; settings: rat
[10] = tested on: Rattus norvegicus; experiment: Amount of [125I]- remaining in blood 10 min after administration of 0.65 nmol of compound/ug of [125I]- LDL protein in rat preinjected with Glc-N-Ac 110 mg; assay type: ADME, organism-based; settings: in vivo; outline: as §2
[11] = species on record: Rattus norvegicus; experiment: Amount of 14C remaining in blood 120 min after injection of 0.1 mol of [14C]- sucrose containing liposomes with compound; assay type: ADME, organism-based; settings: 2 h
[12] = tested on: Rattus norvegicus; experiment: Amount of [125I]- remaining in blood 10 min after administration of 0.05 nmol of compound/ug of [125I]- LDL protein; assay type: ADME, organism-based
[13] = species on record: Rattus norvegicus; experiment: Amount of 14C remaining in blood 120 min after injection of 0 mol of [14C]- sucrose containing liposomes with compound; assay type: ADME, organism-based; settings: 2 h
[14] = [125I]- uptake in liver after perfusion on administration of 0.25 nmol of compound/ug of [125I]- LDL protein; assay type: ADME, tissue-based; settings: rat; outline: as §1
[15] = tested on: Rattus norvegicus; experiment: Amount of [125I]- remaining in blood 10 min after administration of 0 nmol of compound/ug of [125I]- LDL protein; assay type: ADME, organism-based; outline: as §1
[16] = 14C uptake in liver after perfusion on administration of 0.1 mol of [14C]- sucrose containing liposomes with compound; assay type: ADME; settings: rat

## CC(C)CCC[C@@H](C)[C@H]1CC[C@H]2[C@@H]3CC=C4C[C@@H](OC(=O)CCC(=O)NCC(=O)NC(CO[C@@H]5O[C@H](CO)[C@H](O)[C@H](O)[C@H]5O)(CO[C@@H]5O[C@H](CO)[C@H](O)[C@H](O)[C@H]5O)CO[C@@H]5O[C@H](CO)[C@H](O)[C@H](O)[C@H]5O)CC[C@]4(C)[C@H]3CC[C@]12C
[1]
  Activity: 3%
[2]
  Activity: 1.9%
[3]
  Activity: 57%
[4]
  Activity: 41%
[5]
  Activity: 94%
[6]
  Activity: 23%
[7]
  Activity: 39%
[8]
  Activity: 3.2%
[9]
  Activity: 2%
[10]
  Activity: 27%
[11]
  Activity: 48%
[12]
  Activity: 96%
[13]
  Activity: 82%
[14]
  Activity: 33%
[15]
  Activity: 97%
[16]
  Activity: 48%
